The source of these data is ChEMBL document CHEMBL1151705, “Novel azalides derived from 16-membered macrolides. Part II: Isolation of the linear 9-formylcarboxylic acid and its sequential macrocyclization with an amino alcohol or an azidoamine” (2008).

Common to all, as to assay type: functional
The test system of experiment [1] is Streptococcus pneumoniae. In words: Antimicrobial activity against Streptococcus pneumoniae 10 expressing mefA after 20 hrs by agar dilution method. Conditions: Streptococcus pneumoniae, 20 h; read-out: MIC. The method in brief:
(§1)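 Streptococci, H. influenzae and M. catarrhalis were precultured on blood agar plates. Suspensions of about 10⁶ CFU/ml were inoculated onto sensitivity disk agar supplemented with 5% horse blood and incubated at 37 °C for 20 h. MIC was read as the lowest drug concentration with no visible growth.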
(In general: In agar dilution, organisms are placed on agar that contains the substance at set levels.)

Experiment [2] concerns Streptococcus pneumoniae. In words: Antimicrobial activity against Streptococcus pneumoniae 5 constitutively expressing ermB/mefA after 20 hrs by agar dilution method. Conditions: Streptococcus pneumoniae, 20 h; read-out: MIC. Put shortly:
as §1

The test system of experiment [3] is Staphylococcus aureus. In words: Antimicrobial activity against drug-susceptible Staphylococcus aureus 209P JC-1 after 20 hrs by agar dilution method. The settings on record: Staphylococcus aureus, 209P, 20 h; read-out: MIC. The method in brief:
(§2)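 Agar dilution MIC. S. aureus seed culture was grown in sensitivity test broth. Cell suspension (about 10⁶ CFU/ml) was inoculated onto sensitivity disk agar with 5% horse blood and incubated at 37 °C for 20 h. MIC was the lowest drug concentration that prevented visible growth.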

The test system of experiment [4] is Haemophilus influenzae. As to the kind of experiment: Antimicrobial activity against drug-susceptible Haemophilus influenzae 3 after 20 hrs by agar dilution method. Conditions: Haemophilus influenzae, 20 h; read-out: MIC. Put shortly:
as §1

Experiment [5] has as its system Streptococcus pneumoniae. In words: Antimicrobial activity against drug-susceptible Streptococcus pneumoniae 2 after 20 hrs by agar dilution method. Conditions: Streptococcus pneumoniae, 20 h; read-out: MIC. The method in brief: as §1
Experiment [6] concerns Haemophilus influenzae. As to the kind of experiment: Antimicrobial activity against drug-susceptible Haemophilus influenzae 1 after 20 hrs by agar dilution method. Conditions: Haemophilus influenzae, 20 h; read-out: MIC. The method in brief: as §1
Experiment [7] has as its system Streptococcus pneumoniae. As to the kind of experiment: Antimicrobial activity against drug-susceptible Streptococcus pneumoniae DP1 Type1 after 20 hrs by agar dilution method. The settings on record: Streptococcus pneumoniae, 20 h; read-out: MIC. Put shortly:
as §1

The test system of experiment [8] is Staphylococcus aureus. In words: Antimicrobial activity against Staphylococcus aureus 4 constitutively expressing ermA after 20 hrs by agar dilution method. The method in brief:
as §2

The subject of experiment [9] is Haemophilus influenzae. As to the kind of experiment: Antimicrobial activity against drug-susceptible Haemophilus influenzae 2 after 20 hrs by agar dilution method. Conditions: Haemophilus influenzae, 20 h; read-out: MIC. Put shortly: as §1
The subject of experiment [10] is Streptococcus pneumoniae. As to the kind of experiment: Antimicrobial activity against Streptococcus pneumoniae 7 expressing inducible ermB after 20 hrs by agar dilution method. The settings on record: Streptococcus pneumoniae, 20 h; read-out: MIC. Put shortly:
as §1

Experiment [11] relates to Streptococcus pyogenes. As to the kind of experiment: Antimicrobial activity against drug-susceptible Streptococcus pyogenes 1 after 20 hrs by agar dilution method. The settings on record: Streptococcus pyogenes, 20 h; read-out: MIC. Put shortly:
as §1

In experiment [12] the test system is Streptococcus pneumoniae. As to the kind of experiment: Antimicrobial activity against Streptococcus pneumoniae 6 constitutively expressing ermB after 20 hrs by agar dilution method. Conditions: Streptococcus pneumoniae, 20 h; read-out: MIC. The method in brief: as §1
For experiment [13], the system named is Moraxella catarrhalis. As to the kind of experiment: Antimicrobial activity against drug-susceptible Moraxella catarrhalis 2 after 20 hrs by agar dilution method. The settings on record: Moraxella catarrhalis, 20 h; read-out: MIC. The method in brief:
as §1

In experiment [14] the test system is Staphylococcus aureus. As to the kind of experiment: Antimicrobial activity against Staphylococcus aureus 5 expressing inducible ermB after 20 hrs by agar dilution method. Conditions: Staphylococcus aureus, 20 h; read-out: MIC. The method in brief: as §2
In experiment [15] the test system is Staphylococcus aureus. As to the kind of experiment: Antimicrobial activity against drug-susceptible Staphylococcus aureus 3 after 20 hrs by agar dilution method. The settings on record: Staphylococcus aureus, 20 h; read-out: MIC. Put shortly: as §2
The subject of experiment [16] is Haemophilus influenzae. In words: Antimicrobial activity against drug-susceptible Haemophilus influenzae 4 after 20 hrs by agar dilution method. Conditions: Haemophilus influenzae, 20 h; read-out: MIC. The method in brief: as §1
The test system of experiment [17] is Streptococcus pneumoniae. As to the kind of experiment: Antimicrobial activity against Streptococcus pneumoniae 9 expressing mefA after 20 hrs by agar dilution method. Conditions: Streptococcus pneumoniae, 20 h; read-out: MIC. The method in brief:
as §1

The subject of experiment [18] is Streptococcus pyogenes. In words: Antimicrobial activity against Streptococcus pyogenes 3 expressing mefA after 20 hrs by agar dilution method. The settings on record: Streptococcus pyogenes, 20 h; read-out: MIC. Put shortly: as §1
In experiment [19] the test system is Staphylococcus aureus. As to the kind of experiment: Antimicrobial activity against drug-susceptible Staphylococcus aureus 2 after 20 hrs by agar dilution method. Conditions: Staphylococcus aureus, 20 h; read-out: MIC. The method in brief: as §2
The subject of experiment [20] is Streptococcus pneumoniae. As to the kind of experiment: Antimicrobial activity against Streptococcus pneumoniae 8 expressing inducible ermB after 20 hrs by agar dilution method. Conditions: Streptococcus pneumoniae, 20 h; read-out: MIC. The method in brief:
as §1

The subject of experiment [21] is Streptococcus pyogenes. In words: Antimicrobial activity against Streptococcus pyogenes 2 constitutively expressing ermB after 20 hrs by agar dilution method. Put shortly:
as §1

Experiment [22] has as its system Moraxella catarrhalis. As to the kind of experiment: Antimicrobial activity against drug-susceptible Moraxella catarrhalis 1 after 20 hrs by agar dilution method. Conditions: Moraxella catarrhalis, 20 h; read-out: MIC. The method in brief:
as §1

For experiment [23], the system named is Staphylococcus aureus. In words: Antimicrobial activity against Staphylococcus aureus 6 expressing inducible ermB after 20 hrs by agar dilution method. Put shortly: as §2

Converted amounts (≈) assume the structure as drawn.

As for `CCOC(=O)[C@H]1[C@H](C)O[C@@H](O[C@H]2[C@H](N(C)C)[C@@H](O)[C@H](O[C@H]3[C@@H](CC=O)C[C@@H](C)[C@@H](OC(C)=O)CN(CCCCc4ccccc4)C[C@@H](C)OC(=O)C[C@@H](OC(=O)CC)[C@@H]3OC)O[C@@H]2C)C[C@@]1(C)OC(C)=O`, the MIC was 2 µg/mL (≈ 1.99 µM) in experiment [1]; more than 128 µg/mL in experiment [2]; 4 µg/mL (≈ 3.97 µM) in [3]; more than 128 µg/mL in experiment [4]; 2 µg/mL (≈ 1.99 µM) in [5]; more than 128 µg/mL in experiment [6]. Moreover, the MIC is 1 µg/mL (≈ 0.993 µM) in [7]; more than 128 µg/mL in experiment [8]; more than 128 µg/mL in [9]; more than 128 µg/mL in experiment [10]; 2 µg/mL (≈ 1.99 µM) in experiment [11]; more than 128 µg/mL in experiment [12]. In addition, the MIC in [13] is more than 128 µg/mL; in experiment [14], 4 µg/mL (≈ 3.97 µM); in [15], 4 µg/mL (≈ 3.97 µM); in experiment [16], more than 128 µg/mL; in [17] it was 2 µg/mL (≈ 1.99 µM); in [18], 4 µg/mL (≈ 3.97 µM). The MIC in [19] was more than 128 µg/mL; in experiment [20] it was more than 128 µg/mL; in experiment [21], more than 128 µg/mL; in [22], 8 µg/mL (≈ 7.94 µM); in [23], 8 µg/mL (≈ 7.94 µM).
For `CCOC(=O)[C@H]1[C@H](C)O[C@@H](O[C@H]2[C@H](N(C)C)[C@@H](O)[C@H](O[C@H]3[C@@H](CC=O)C[C@@H](C)[C@@H](O)CN(CCCCc4ccccc4)CCCOC(=O)C[C@@H](OC(=O)CC)[C@@H]3OC)O[C@@H]2C)C[C@@]1(C)OC(C)=O`, the MIC was 0.13 µg/mL (≈ 0.135 µM) in [1]; more than 128 µg/mL in experiment [2]; 0.25 µg/mL (≈ 0.259 µM) in experiment [3]; 4 µg/mL (≈ 4.14 µM) in [4]; 0.13 µg/mL (≈ 0.135 µM) in experiment [5]; 16 µg/mL (≈ 16.6 µM) in experiment [6]. For the same compound, the MIC in [7] was 0.13 µg/mL (≈ 0.135 µM); in experiment [8] it was more than 128 µg/mL; in experiment [9], 1 µg/mL (≈ 1.04 µM); in [10] it was 4 µg/mL (≈ 4.14 µM); in experiment [11], 0.06 µg/mL (≈ 0.0622 µM); in [13], 0.25 µg/mL (≈ 0.259 µM). The MIC in experiment [14] was determined as 0.25 µg/mL (≈ 0.259 µM); in experiment [15], 0.25 µg/mL (≈ 0.259 µM); in [16] it was 8 µg/mL (≈ 8.29 µM); in experiment [17] it was 0.25 µg/mL (≈ 0.259 µM); in experiment [18], 0.13 µg/mL (≈ 0.135 µM); in experiment [19], 1 µg/mL (≈ 1.04 µM). The MIC in experiment [20] was 16 µg/mL (≈ 16.6 µM); in experiment [21] it was more than 128 µg/mL; in [22], 0.13 µg/mL (≈ 0.135 µM); in experiment [23] it was 0.5 µg/mL (≈ 0.518 µM).
As to `CCOC(=O)[C@H]1[C@H](C)O[C@@H](O[C@H]2[C@H](N(C)C)[C@@H](O)[C@H](O[C@H]3[C@@H](CC=O)C[C@@H](C)[C@@H](OC(C)=O)CN(CCCCc4ccccc4)CCC[C@@H](C)OC(=O)C[C@@H](OC(=O)CC)[C@@H]3OC)O[C@@H]2C)C[C@@]1(C)OC(C)=O`, the MIC is 0.13 µg/mL (≈ 0.126 µM) in experiment [1]; more than 128 µg/mL in experiment [2]; 0.5 µg/mL (≈ 0.483 µM) in experiment [3]; more than 128 µg/mL in experiment [4]; 0.25 µg/mL (≈ 0.241 µM) in experiment [5]; more than 128 µg/mL in experiment [6]. The MIC was 0.25 µg/mL (≈ 0.241 µM) in [7]; more than 128 µg/mL in experiment [8]; 4 µg/mL (≈ 3.86 µM) in experiment [9]; 4 µg/mL (≈ 3.86 µM) in [10]; 0.25 µg/mL (≈ 0.241 µM) in [11]; more than 128 µg/mL in experiment [12]. In addition, the MIC in [13] is 2 µg/mL (≈ 1.93 µM); in experiment [14], 1 µg/mL (≈ 0.966 µM); in experiment [15], 1 µg/mL (≈ 0.966 µM); in experiment [16] it was more than 128 µg/mL; in experiment [17] it was 0.25 µg/mL (≈ 0.241 µM); in experiment [18], 1 µg/mL (≈ 0.966 µM). Besides, the MIC in experiment [19] is 2 µg/mL (≈ 1.93 µM); in [20], 4 µg/mL (≈ 3.86 µM); in experiment [21] it was more than 128 µg/mL; in experiment [22], 1 µg/mL (≈ 0.966 µM); in [23] it was 2 µg/mL (≈ 1.93 µM).
In the case of `CCOC(=O)[C@H]1[C@H](C)O[C@@H](O[C@H]2[C@H](N(C)C)[C@@H](O)[C@H](O[C@H]3[C@@H](CC=O)C[C@@H](C)[C@@H](O)CN(CCCCc4ccccc4)CCC[C@@H](C)OC(=O)C[C@@H](OC(=O)CC)[C@@H]3OC)O[C@@H]2C)C[C@@]1(C)OC(C)=O`, the MIC in experiment [1] is 0.06 µg/mL (≈ 0.0604 µM); in experiment [2], more than 128 µg/mL; in experiment [3], 0.25 µg/mL (≈ 0.252 µM); in [4], 8 µg/mL (≈ 8.05 µM); in [5], 0.06 µg/mL (≈ 0.0604 µM); in experiment [6], 32 µg/mL (≈ 32.2 µM). In addition, the MIC in [7] is 0.06 µg/mL (≈ 0.0604 µM); in experiment [8], more than 128 µg/mL; in experiment [9], 0.5 µg/mL (≈ 0.503 µM); in [10], 1 µg/mL (≈ 1.01 µM); in experiment [11], 0.13 µg/mL (≈ 0.131 µM); in experiment [12], 64 µg/mL (≈ 64.4 µM). Moreover, the MIC in experiment [13] worked out at 0.5 µg/mL (≈ 0.503 µM); in experiment [14] it was 0.25 µg/mL (≈ 0.252 µM); in experiment [15], 0.25 µg/mL (≈ 0.252 µM); in experiment [16], 16 µg/mL (≈ 16.1 µM); in experiment [17], 0.13 µg/mL (≈ 0.131 µM); in experiment [18] it was 0.25 µg/mL (≈ 0.252 µM). Also, the MIC was 1 µg/mL (≈ 1.01 µM) in [19]; 1 µg/mL (≈ 1.01 µM) in [20]; 64 µg/mL (≈ 64.4 µM) in experiment [21]; 0.25 µg/mL (≈ 0.252 µM) in experiment [22]; 0.5 µg/mL (≈ 0.503 µM) in experiment [23].
